Reference: article PMC8273112 (ACS Infectious Diseases, 2021)

Columns and labels:
Leishmania donovani = conditions: read-out: in vitro IC50 Leishmania donovani; cited from earlier work
P. falciparum = conditions: cited from earlier work
P. berghei = conditions: cited from earlier work
Plasmodium yoelii = experiment: Modified 4-day Peters test, murine malaria; assay type: in vivo, Plasmodium yoelii in mice
HepG2 cytotoxicity assay = assay type: cell-based, human; conditions: human, HepG2 cells
[1] = system: P. falciparum strain Tm90–C2B; experiment: SYBR Green growth inhibition assay, P. falciparum Tm90-C2B; assay type: cell-based, Plasmodium falciparum; conditions: Plasmodium falciparum, TM90, 72 h, read-out: IC50 Tm90–C2B
Summary of the method: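 Human erythrocytes (≤28 days old), 2% hematocrit, asynchronous culture at 0.2% initial parasitemia, in RPMI-1640 with HEPES, hypoxanthine, glucose, glutamine and Albumax II. 2-fold serial dilution starting at 20 μM, quadruplicate. Incubated 72 h at 37 °C under 5% O2/5% CO2/90% N2. SYBR Green I dye-detergent added for at least 1 h in the dark; fluorescence read at 497/520 nm, normalized to untreated wells, plotted against log concentration.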

[2] = cited from earlier work
[3] = Murine microsomal stability; assay type: in vitro ADME
Toxoplasma gondii = conditions: cited from earlier work
[4] = system: Plasmodium falciparum strain D6; experiment: SYBR Green growth inhibition assay, P. falciparum D6; assay type: cell-based; conditions: Plasmodium falciparum, D6, 72 h, read-out: IC50 D6
[5] = system: P. falciparum A6 (SB1-A6); experiment: SYBR Green growth inhibition assay, P. falciparum A6; assay type: cell-based, Plasmodium falciparum; conditions: Plasmodium falciparum, 72 h, read-out: IC50 A6
Summary of the method: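 Asynchronous parasites grown in human erythrocytes in RPMI-1640 with HEPES, hypoxanthine and Albumax II under 5% O2/5% CO2/90% N2 at 37 °C. Test compound in 2-fold serial dilution from 20 μM, run in quadruplicate, at 2% hematocrit and 0.2% starting parasitemia for 72 h. SYBR Green I lysis dye added for ≥1 h in the dark. Fluorescence read at 497/520 nm, normalized to untreated wells and plotted against log concentration.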

[6] = system: Plasmodium falciparum strain Dd2; experiment: SYBR Green growth inhibition assay, P. falciparum Dd2; assay type: cell-based; conditions: Plasmodium falciparum, DD2, 72 h, read-out: IC50 Dd2
Babesia microti = conditions: oral; cited from earlier work
[7] = oral gavage days 1–4, parasitemia day 5, mice

| SMILES | IC50 (Leishmania donovani) | IC50 value against P. falciparum in vitro (P. falciparum) | activity in vivo against P. berghei (P. berghei) | P. yoelii ED50 (Plasmodium yoelii; [7]) | P. yoelii ED90 (Plasmodium yoelii; [7]) | P. yoelii NRD (nonrecrudescence dose, cure dose) (Plasmodium yoelii; oral gavage up to 25 mg/kg/day, no parasites at day 30) | IC50 at 24 h (HepG2 cytotoxicity assay) | IC50 [1] | absorption [2] | murine microsomal stability, t1/2 ([3]; 1 μM, 0.5 mg/mL protein, 37 °C, 1 h, NADPH) | CLint scaled at 1 μM ([3]; mouse, pooled murine liver microsomes, pH 7.4) | half-life at 1 μM ([3]; mouse, pooled murine liver microsomes, pH 7.4, murine microsomal stability, t1/2, 1 μM, 0.5 mg/mL protein, 37 °C, 1 h, NADPH) | in vitro IC50 Toxoplasma gondii (Toxoplasma gondii) | IC50 [4] | IC50 [5] | IC50 [6] | murine in vivo nonrecrudescence dose Babesia microti (Babesia microti) |
| --- | --- | --- | --- | --- | --- | --- | --- | --- | --- | --- | --- | --- | --- | --- | --- | --- | --- |
| Cl.Cl.Cl.N=C(N)c1cccc(/C=N/N=C(\N)N/N=C/c2cccc(C(=N)N)c2)c1 [CGP 40215A] | 18 µM | low micromolar |  |  |  |  |  |  |  |  |  |  |  |  |  |  |  |
| Cl.N=C(NN=Cc1ccc(Cl)cc1)NN=Cc1ccc(Cl)cc1 [robenidine, 1,3-Bis(p-chlorobenzylideneamino)guanidine hydrochloride, reference compound] |  |  | moderate activity | 1.6 mg/kg/day | 4.9 mg/kg/day | >25 mg/kg/day | 30 µM | 1.32 µM | poorly absorbed | 2.6442 h | 34.4 mL/min/kg | > 2.5 h | 0.03 µg/mL | 0.324 µM | 0.41 µM | 0.814 µM | 100 mg/kg/day |
